Measured values from ChEMBL document CHEMBL1629615, “Intrapulmonary pharmacokinetics and pharmacodynamics of posaconazole at steady state in healthy subjects” (Antimicrob Agents Chemother, 2009).

Columns and labels:
[1] = Cmax in healthy human plasma at 400 mg, po every 12 hrs for 7 days; assay type: ADME, organism-based; design: dose 400 mg, route oral
Method in brief: (§1)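 Noncompartmental analysis of day-8 concentration-time data after 14 oral 400 mg doses every 12 h. Plasma parameters came from each subject's profile. ELF and alveolar cell values came from mean concentrations at each BAL time (3 to 24 h). AUC0-12 was calculated by the linear trapezoidal method.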

[2] = Cmax in healthy human lung epithelial lining fluid at 400 mg, po every 12 hrs for 7 days; assay type: ADME, organism-based; design: dose 400 mg, route oral; method in brief: as §1
[3] = Cmax in healthy human alveolar cell at 400 mg, po every 12 hrs for 7 days; assay type: ADME, organism-based, Lung, Pneumocyte; design: dose 400 mg, route oral; settings: alveolar cells; method in brief: as §1
[4] = Tmax in healthy human plasma at 400 mg, po every 12 hrs for 7 days; assay type: ADME, organism-based; method in brief: as §1
[5] = Tmax in healthy human lung epithelial lining fluid at 400 mg, po every 12 hrs for 7 days; assay type: ADME, organism-based; method in brief: as §1
[6] = Tmax in healthy human alveolar cell at 400 mg, po every 12 hrs for 7 days; assay type: ADME, organism-based, Pneumocyte; settings: alveolar cells; method in brief: as §1
[7] = AUC (0 to 12 hrs) in healthy human plasma at 400 mg, po every 12 hrs for 7 days; assay type: ADME, organism-based; design: dose 400 mg, time < 12 hr, route oral; method in brief: as §1
[8] = AUC (0 to 12 hrs) in healthy human lung epithelial lining fluid at 400 mg, po every 12 hrs for 7 days; assay type: ADME, organism-based; design: time < 12 hr, dose 400 mg, route oral; method in brief: as §1
[9] = AUC (0 to 12 hrs) in healthy human alveolar cell at 400 mg, po every 12 hrs for 7 days; assay type: ADME, organism-based, Pneumocyte; design: time < 12 hr, dose 400 mg, route oral; settings: alveolar cells; method in brief: as §1
[10] = Ratio of Cmax in healthy human plasma at 400 mg, po every 12 hrs for 7 days to MIC90 for Aspergillus spp.; assay type: functional
[11] = Ratio of Cmax in healthy human lung epithelial lining fluid at 400 mg, po every 12 hrs for 7 days to MIC90 for Aspergillus spp.; assay type: functional
[12] = Ratio of Cmax in healthy human alveolar cell at 400 mg, po every 12 hrs for 7 days to MIC90 for Aspergillus spp.; assay type: functional, Pneumocyte
[13] = Ratio of AUC (0 to 24 hrs) in healthy human plasma at 400 mg, po every 12 hrs for 7 days to MIC90 for Aspergillus spp.; assay type: functional
[14] = Ratio of AUC (0 to 24 hrs) in healthy human lung epithelial lining fluid at 400 mg, po every 12 hrs for 7 days to MIC90 for Aspergillus spp.; assay type: functional
[15] = Ratio of AUC (0 to 24 hrs) in healthy human alveolar cell at 400 mg, po every 12 hrs for 7 days to MIC90 for Aspergillus spp.; assay type: functional, Pneumocyte
[16] = Drug level in healthy human plasma at 400 mg, po every 12 hrs for 7 days measured after 3 hrs of last dose; assay type: ADME, organism-based; settings: read-out: Drug uptake
Method in brief: (§2)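 Same dosing: 400 mg oral suspension after a high-fat meal every 12 h, 14 doses. Blood went into EDTA tubes at 0, 3, 5, 8, 12 and 24 h after the final dose and was spun at 1,300 x g for 10 min at 4°C. Plasma was frozen and assayed by validated LC-MS/MS, LLOQ 1.00 ng/ml, calibration 1.00 to 4,000 ng/ml.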

[17] = Drug level in healthy human plasma at 400 mg, po every 12 hrs for 7 days measured after 5 hrs of last dose; assay type: ADME, organism-based; settings: read-out: Drug uptake; method in brief: as §2
[18] = Drug level in healthy human plasma at 400 mg, po every 12 hrs for 7 days measured after 8 hrs of last dose; assay type: ADME, organism-based; settings: read-out: Drug uptake; method in brief: as §2
[19] = Drug level in healthy human plasma at 400 mg, po every 12 hrs for 7 days measured after 12 hrs of last dose; assay type: ADME, organism-based; settings: read-out: Drug uptake; method in brief: as §2
[20] = Drug level in healthy human plasma at 400 mg, po every 12 hrs for 7 days measured after 24 hrs of last dose; assay type: ADME, organism-based; settings: read-out: Drug uptake; method in brief: as §2
[21] = Drug level in healthy human alveolar cell at 400 mg, po every 12 hrs for 7 days measured after 3 hrs of last dose; assay type: ADME, organism-based, Pneumocyte; settings: alveolar cells, read-out: Drug uptake
Method in brief: (§3)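 Healthy adults got 400 mg oral suspension (40 mg/ml) 10 min after a high-fat meal every 12 h, for 14 doses over 8 days. Each subject had one bronchoscopy with BAL under topical lidocaine, no sedation, at 3, 5, 8, 12 or 24 h after the last dose. BAL fluid was spun at 400 x g for 5 min at 4°C. Supernatant and cell pellet were frozen at –70°C and assayed by LC-MS/MS against a plasma calibration curve. ELF volume was derived from urea.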

[22] = Drug level in healthy human alveolar cell at 400 mg, po every 12 hrs for 7 days measured after 5 hrs of last dose; assay type: ADME, organism-based, Pneumocyte; settings: alveolar cells, read-out: Drug uptake; method in brief: as §3
[23] = Drug level in healthy human alveolar cell at 400 mg, po every 12 hrs for 7 days measured after 8 hrs of last dose; assay type: ADME, organism-based, Pneumocyte; settings: alveolar cells, read-out: Drug uptake; method in brief: as §3
[24] = Drug level in healthy human alveolar cell at 400 mg, po every 12 hrs for 7 days measured after 12 hrs of last dose; assay type: ADME, organism-based, Pneumocyte; settings: alveolar cells, read-out: Drug uptake; method in brief: as §3
[25] = Drug level in healthy human alveolar cell at 400 mg, po every 12 hrs for 7 days measured after 24 hrs of last dose; assay type: ADME, organism-based, Pneumocyte; settings: alveolar cells, read-out: Drug uptake; method in brief: as §3
[26] = Drug level in healthy human lung epithelial lining fluid at 400 mg, po every 12 hrs for 7 days measured after 3 hrs of last dose; assay type: ADME, organism-based; settings: read-out: Drug uptake; method in brief: as §3
[27] = Drug level in healthy human lung epithelial lining fluid at 400 mg, po every 12 hrs for 7 days measured after 5 hrs of last dose; assay type: ADME, organism-based; settings: read-out: Drug uptake; method in brief: as §3
[28] = Drug level in healthy human lung epithelial lining fluid at 400 mg, po every 12 hrs for 7 days measured after 8 hrs of last dose; assay type: ADME, organism-based; settings: read-out: Drug uptake; method in brief: as §3
[29] = Drug level in healthy human lung epithelial lining fluid at 400 mg, po every 12 hrs for 7 days measured after 12 hrs of last dose; assay type: ADME, organism-based; settings: read-out: Drug uptake; method in brief: as §3
[30] = Drug level in healthy human lung epithelial lining fluid at 400 mg, po every 12 hrs for 7 days measured after 24 hrs of last dose; assay type: ADME, organism-based; settings: read-out: Drug uptake; method in brief: as §3
[31] = Ratio of Drug level in healthy human alveolar cell to drug level in healthy human plasma at 400 mg, po every 12 hrs for 7 days measured after 3 hrs of last dose; assay type: ADME, organism-based, Pneumocyte; settings: alveolar cells / plasma
[32] = Ratio of Drug level in healthy human alveolar cell to drug level in healthy human plasma at 400 mg, po every 12 hrs for 7 days measured after 5 hrs of last dose; assay type: ADME, organism-based, Pneumocyte; settings: alveolar cells / plasma
[33] = Ratio of Drug level in healthy human alveolar cell to drug level in healthy human plasma at 400 mg, po every 12 hrs for 7 days measured after 8 hrs of last dose; assay type: ADME, organism-based, Pneumocyte; settings: alveolar cells / plasma
[34] = Ratio of Drug level in healthy human alveolar cell to drug level in healthy human plasma at 400 mg, po every 12 hrs for 7 days measured after 12 hrs of last dose; assay type: ADME, organism-based, Pneumocyte; settings: alveolar cells / plasma
[35] = Ratio of Drug level in healthy human alveolar cell to drug level in healthy human plasma at 400 mg, po every 12 hrs for 7 days measured after 24 hrs of last dose; assay type: ADME, organism-based, Pneumocyte; settings: alveolar cells / plasma
[36] = Ratio of Drug level in healthy human lung epithelial lining fluid to drug level in healthy human plasma at 400 mg, po every 12 hrs for 7 days measured after 3 hrs of last dose; assay type: ADME, organism-based
[37] = Ratio of Drug level in healthy human lung epithelial lining fluid to drug level in healthy human plasma at 400 mg, po every 12 hrs for 7 days measured after 5 hrs of last dose; assay type: ADME, organism-based
[38] = Ratio of Drug level in healthy human lung epithelial lining fluid to drug level in healthy human plasma at 400 mg, po every 12 hrs for 7 days measured after 8 hrs of last dose; assay type: ADME, organism-based
[39] = Ratio of Drug level in healthy human lung epithelial lining fluid to drug level in healthy human plasma at 400 mg, po every 12 hrs for 7 days measured after 12 hrs of last dose; assay type: ADME, organism-based
[40] = Ratio of Drug level in healthy human lung epithelial lining fluid to drug level in healthy human plasma at 400 mg, po every 12 hrs for 7 days measured after 24 hrs of last dose; assay type: ADME, organism-based
[41] = T>MIC90 in healthy human lung epithelial lining fluid at 400 mg, po every 12 hrs for 7 days; assay type: functional
[42] = T>MIC90 in healthy human alveolar cell at 400 mg, po every 12 hrs for 7 days; assay type: functional, Pneumocyte
Plasma = test: T>MIC90 in healthy human plasma at 400 mg, po every 12 hrs for 7 days; assay type: functional
Homo sapiens [43] = test: Toxicity in healthy human plasma assessed as blood chemistry analysis at 400 mg, po every 12 hrs for 7 days; assay type: organism-based; settings: in vivo
Method in brief: (§4)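 Safety in healthy adults (21 to 55 y) given 400 mg orally every 12 h with a high-fat meal for 14 doses. Screening blood chemistry, hematology, urinalysis and ECG (corrected QT) were repeated on day 8.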

Homo sapiens [44] = test: Toxicity in healthy human plasma assessed as hematological analysis at 400 mg, po every 12 hrs for 7 days; assay type: organism-based; settings: in vivo; method in brief: as §4
Homo sapiens [45] = test: Toxicity in healthy human assessed as urine analysis at 400 mg, po every 12 hrs for 7 days; assay type: organism-based; settings: in vivo; method in brief: as §4
Homo sapiens [46] = test: Toxicity in healthy human assessed as vital adverse effects at 400 mg, po every 12 hrs for 7 days; assay type: organism-based; settings: in vivo; method in brief: as §4
[47] = Half life in human; assay type: ADME, organism-based; settings: in vivo
[48] = Protein binding in human; assay type: ADME, organism-based; settings: in vivo, read-out: PB
Homo sapiens [49] = test: Cardiotoxicity in healthy human assessed as corrected QT intervals at 400 mg, po every 12 hrs for 8 days; settings: in vivo

Work on `CC[C@@H]([C@H](C)O)n1ncn(-c2ccc(N3CCN(c4ccc(OC[C@@H]5CO[C@@](Cn6cncn6)(c6ccc(F)cc6F)C5)cc4)CC3)cc2)c1=O` [POSACONAZOLE] yielded a Cmax [1] of 2080 ng/mL, a Cmax [2] of 1860 ng/mL and a Cmax [3] of 87700 ng/mL. For the same compound, the Tmax [4] was 3.6 h, the Tmax [5] was 5 h and the Tmax [6] was 5 h. For the same compound, the AUC at 12 h [7] was 21900 ng·h/mL, the AUC at 12 h [8] was 18300 ng·h/mL and the AUC at 12 h [9] was 715000 ng·h/mL. For the same compound, the Ratio [10] was 4.15, the Ratio [11] was 3.72 and the Ratio [12] was 175. For the same compound, the Ratio [13] was 87.6, the Ratio [14] was 73.2 and the Ratio [15] was 2860. For the same compound, the concentration at 3 h [16] was 1930 ng/mL, the concentration at 5 h [17] was 1930 ng/mL and the concentration at 8 h [18] was 1730 ng/mL. The concentration at 12 h [19] was 1620 ng/mL, the concentration at 24 h [20] was 1280 ng/mL and the concentration at 3 h [21] was 46200 ng/mL. The concentration at 5 h [22] was 87700 ng/mL, the concentration at 8 h [23] was 60900 ng/mL and the concentration at 12 h [24] was 49000 ng/mL. The concentration at 24 h [25] was 60700 ng/mL, the concentration at 3 h [26] was 1660 ng/mL and the concentration at 5 h [27] was 1860 ng/mL. The concentration at 8 h [28] was 1690 ng/mL, the concentration at 12 h [29] was 1020 ng/mL and the concentration at 24 h [30] was 1800 ng/mL. For the same compound, the Kp at 3 h [31] was 34.5, the Kp at 5 h [32] was 44.3 and the Kp at 8 h [33] was 32.5. For the same compound, the Kp at 12 h [34] was 27.3, the Kp at 24 h [35] was 34.9 and the Kp at 3 h [36] was 1.08. It also gave a Kp at 5 h [37] of 0.75, a Kp at 8 h [38] of 0.95 and a Kp at 12 h [39] of 0.59. The Kp at 24 h [40] was 0.92, the “T>MIC90” value [41] was 24 h and the “T>MIC90” value [42] was 24 h. The T>MIC90 (Plasma) was 22.3 h, the Activity (Homo sapiens [43]) was “Non-toxic” and the Activity (Homo sapiens [44]) was “Non-toxic”. The Activity (Homo sapiens [45]) was “Non-toxic”, the Activity (Homo sapiens [46]) was “Non-toxic” and the half-life [47] was 35 h. The fraction unbound [48] was under 0.02 and the Activity (Homo sapiens [49]) was “Non-toxic”.
